Series [1] concerns Rattus norvegicus. Description: Antithrombotic activity in Wistar rat assessed as wet thrombus weight at 0.5 umol/kg, iv. The series is classed as functional. Put shortly:
(§1)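 Male Wistar rats (250–300 g) under ip pentobarbital sodium (80.0 mg/kg). Arteriovenous shunt: polyethylene tube holding a weighed 6 cm thread, filled with heparin sodium (50 IU/ml in NS), joins left jugular vein to right carotid artery. Heparin, then compound in NS (kept on ice), injected through the tube; blood flows 15 min. Thread weighed wet, then dry after 2 weeks in a desiccator.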

In series [2] the test system is Rattus norvegicus. Nature of the series: Antithrombotic activity in Wistar rat assessed as dry thrombus weight at 0.5 umol/kg, iv. The series is classed as functional. In short, it runs like this: as §1
For series [3], the system named is Rattus norvegicus. Description: Antithrombotic activity in Wistar rat assessed as wet thrombus weight at 5 nmol/kg, iv. The series is classed as functional. Put shortly: as §1
The test system of series [4] is Rattus norvegicus. Description: Antithrombotic activity in Wistar rat assessed as wet thrombus weight at 0.5 nmol/kg, iv. In kind it is functional. In short, it runs like this: as §1
For series [5], the system named is Rattus norvegicus. Nature of the series: Antithrombotic activity in Wistar rat assessed as dry thrombus weight at 5 nmol/kg, iv. The series is classed as functional. Put shortly: as §1
The subject of series [6] is Rattus norvegicus. Description: Antithrombotic activity in Wistar rat assessed as dry thrombus weight at 0.5 nmol/kg, iv. The series is classed as functional. In short, it runs like this: as §1
Series [7] in a line: HPLC retention, log K of the compound.
Series [8] has as its system Rattus norvegicus. Description: Antithrombotic activity in Wistar rat assessed as wet thrombus weight at 0.5 umol/kg, po. In kind it is functional. In short, it runs like this:
(§2)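 Compound in NS given orally to male Wistar rats (250–300 g), which were then anesthetized with ip pentobarbital sodium (80.0 mg/kg). Thirty min later the carotid artery and jugular vein were exposed. Blood ran 15 min through a polyethylene-tube shunt holding a thread. Wet thrombus weighed, then dry weight recorded after 2 weeks in a desiccator.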

Series [9] deals with Rattus norvegicus. Nature of the series: Antithrombotic activity in Wistar rat assessed as dry thrombus weight at 0.5 umol/kg, po. The series is classed as functional. In short, it runs like this: as §2
The subject of series [10] is Plasma. Description: Inhibition of ADP-induced platelet aggregation in pig platelet rich plasma. The series is classed as functional, cell-free. The following applies: Sus scrofa. In short, it runs like this:
(§3)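 Pig blood anticoagulated with 0.38% sodium citrate (final). PRP taken at 100 g for 10 min, PPP at 1,500 g for 10 min, platelets adjusted to 2 × 10⁸/ml with autologous PPP. Compound in NS (1–0.01 μmol/L final) added to 0.5 ml PRP. Aggregation induced with PAF (10^-7 mol/L final) or ADP (10^-5 mol/L final), followed turbidimetrically at 37 °C for 5 min. Peak height (Am%) compared with NS control; IC50 derived.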

In series [11] the test system is Plasma. Nature of the series: Inhibition of PAF-induced platelet aggregation in pig platelet rich plasma. The following applies: Sus scrofa. In kind it is functional, cell-free. In short, it runs like this: as §3
Series [12] relates to Rattus norvegicus. Nature of the series: Antithrombotic activity in Wistar rat assessed as wet thrombus weight at […], iv. In kind it is functional.
The subject of series [13] is Rattus norvegicus. Nature of the series: Antithrombotic activity in Wistar rat assessed as dry thrombus weight at […], iv. The series is classed as functional.

SMILES strings stand for the structures.

For `O=C1N[C@@H](Cc2ccccc2)C(=O)N2Cc3[nH]c4ccccc4c3C[C@@H]12`, the Activity with Rattus norvegicus [1] is 8.58 mg; in the series on Rattus norvegicus [2] it was 1.33 mg; in the series on Rattus norvegicus [3], 13.3 mg; in the series on Rattus norvegicus [4], 15.3 mg; in the series with Rattus norvegicus [5] it was 2.08 mg; in the series on Rattus norvegicus [6], 2.39 mg. The “log K” value in [7] is 1.05.
Turning to `O=C(O)CC[C@@H]1NC(=O)[C@@H]2Cc3c([nH]c4ccccc34)CN2C1=O`, the Activity with Rattus norvegicus [1] is reported as 10.42 mg; with Rattus norvegicus [2] it was 3.31 mg. Besides, in series [7], the “log K” value is on record as 0.21.
Take `CC(O)[C@@H]1NC(=O)[C@@H]2Cc3c([nH]c4ccccc34)CN2C1=O` (stereo partly drawn): the Activity in the series with Rattus norvegicus [1] came out at 11.49 mg; with Rattus norvegicus [2] it was 3.65 mg. For the same molecule, in [7], the “log K” value is on record as -0.14.
For the molecule `NC(=O)CC[C@@H]1NC(=O)[C@@H]2Cc3c([nH]c4ccccc34)CN2C1=O`, the results for the Activity in the series with Rattus norvegicus [1] and in the series on Rattus norvegicus [2] were 11.1 mg and 3.52 mg, respectively. In series [7], the “log K” value is 0.28.
With `O=C1NCC(=O)N2Cc3[nH]c4ccccc4c3C[C@@H]12`, the Activity in the series with Rattus norvegicus [1] stood at 10.68 mg; in the series on Rattus norvegicus [2] it was 3.39 mg; with Rattus norvegicus [8] it was 11.57 mg; with Rattus norvegicus [9] it was 3.67 mg. For the same molecule, the “log K” value in series [7] is given as 0.19.
As to `N=C(N)NCCC[C@@H]1NC(=O)[C@@H]2Cc3c([nH]c4ccccc34)CN2C1=O`, the Activity in the series on Rattus norvegicus [1] came out at 8.62 mg; in the series with Rattus norvegicus [2] it was 1.22 mg; in the series with Rattus norvegicus [3] it was 14.52 mg; in the series on Rattus norvegicus [4], 15.71 mg; in the series with Rattus norvegicus [5], 2.27 mg; with Rattus norvegicus [6] it was 2.45 mg. The “log K” value in series [7] is recorded as -0.58.
Turning to `C[C@@H]1NC(=O)[C@@H]2Cc3c([nH]c4ccccc34)CN2C1=O`, the Activity with Rattus norvegicus [1] is recorded as 12.05 mg; in the series with Rattus norvegicus [2], 3.83 mg. The “log K” value in series [7] is reported as 0.47.
On to `NCCCC[C@@H]1NC(=O)[C@@H]2Cc3c([nH]c4ccccc34)CN2C1=O`, for which the Activity came to 12.78 mg with Rattus norvegicus [1], 4.06 mg in the series with Rattus norvegicus [2], 11.75 mg in the series on Rattus norvegicus [8] and 3.73 mg in the series on Rattus norvegicus [9]. Also, in series [7], the “log K” value is listed as -0.26.
On to `CC(C)C[C@@H]1NC(=O)[C@@H]2Cc3c([nH]c4ccccc34)CN2C1=O`, for which the Activity with Rattus norvegicus [1] amounted to 10.4 mg; in the series on Rattus norvegicus [2], 3.3 mg. Besides, in series [7], the “log K” value amounted to 1.32.
Take `CC(C)[C@@H]1NC(=O)[C@@H]2Cc3c([nH]c4ccccc34)CN2C1=O`: the values for the IC50 in the series with Plasma [10] and in the series with Plasma [11] were 112 nM and 294 nM, respectively. In addition, the Activity in the series on Rattus norvegicus [1] worked out at 8.19 mg; in the series with Rattus norvegicus [2], 1.2 mg; in the series on Rattus norvegicus [3], 14.79 mg; with Rattus norvegicus [4], 16.88 mg; in the series on Rattus norvegicus [5] it was 2.31 mg; in the series on Rattus norvegicus [6] it was 2.64 mg. For the same molecule, the “log K” value in [7] is recorded as 0.97.
Turning to `CCC(C)[C@@H]1NC(=O)[C@@H]2Cc3c([nH]c4ccccc34)CN2C1=O` (stereo partly drawn), the Activity with Rattus norvegicus [1] is 12.45 mg; in the series on Rattus norvegicus [2], 3.95 mg. For the same molecule, in [7], the “log K” value came out at 1.26.
With `CC(=O)Oc1ccccc1C(=O)O` [ASPIRIN], the Activity with Rattus norvegicus [12] was 7.56 mg; with Rattus norvegicus [13], 2.4 mg.
Consider `O=C(O)C[C@@H]1NC(=O)[C@@H]2Cc3c([nH]c4ccccc34)CN2C1=O`, for which the Activity stood at 12.26 mg in the series on Rattus norvegicus [1], 3.89 mg in the series on Rattus norvegicus [2], 12.42 mg with Rattus norvegicus [8] and 3.94 mg with Rattus norvegicus [9]. Further, the “log K” value in [7] was determined as 0.15.
For `CSCC[C@@H]1NC(=O)[C@@H]2Cc3c([nH]c4ccccc34)CN2C1=O`, the Activity in the series on Rattus norvegicus [1] is listed as 10.41 mg; with Rattus norvegicus [2], 3.28 mg. The “log K” value in series [7] stood at 0.97.
As to `NC(=O)C[C@@H]1NC(=O)[C@@H]2Cc3c([nH]c4ccccc34)CN2C1=O`, the Activity in the series with Rattus norvegicus [1] was found to be 9.54 mg; in the series with Rattus norvegicus [2], 3.03 mg. In addition, the “log K” value in series [7] was found to be 0.21.
Consider `O=C1N[C@@H](Cc2ccc(O)cc2)C(=O)N2Cc3[nH]c4ccccc4c3C[C@@H]12`, for which the Activity with Rattus norvegicus [1] was 10.49 mg; in the series on Rattus norvegicus [2] it was 3.3 mg. In addition, in series [7], the “log K” value is 0.01.
For `O=C1NC(CS)C(=O)N2Cc3[nH]c4ccccc4c3C[C@@H]12` (single isomer, unassigned), the Activity worked out at 9.06 mg with Rattus norvegicus [1] and 2.88 mg with Rattus norvegicus [2]. In [7], the “log K” value is recorded as 0.71.
Consider `O=C1N[C@@H](CO)C(=O)N2Cc3[nH]c4ccccc4c3C[C@@H]12`, for which the figures for the Activity with Rattus norvegicus [1] and in the series on Rattus norvegicus [2] were 9.44 mg and 2.98 mg, respectively. Further, in [7], the “log K” value is listed as -0.16.

The record behind these values is ChEMBL document CHEMBL1143743, “A new class of anti-thrombosis hexahydropyrazino-[1',2':1,6]pyrido-[3,4-b]-indole-1,4-dions: design, synthesis, logK determination, and QSAR analysis” (Bioorg Med Chem, 2007).
